Assay results of several laboratories.
Lines come from different studies, so protocols differ.
PIK3CA: Phosphatidylinositol 4,5-bisphosphate 3-kinase catalytic subunit alpha isoform (PIK3CA, Homo sapiens, UniProt P42336)
PIK3CA E545K: Phosphatidylinositol 4,5-bisphosphate 3-kinase catalytic subunit alpha isoform (PIK3CA, Homo sapiens, UniProt P42336, E545K)
PIK3CA M1043I: Phosphatidylinositol 4,5-bisphosphate 3-kinase catalytic subunit alpha isoform (PIK3CA, Homo sapiens, UniProt P42336, M1043I)
PIK3CA C420R: Phosphatidylinositol 4,5-bisphosphate 3-kinase catalytic subunit alpha isoform (PIK3CA, Homo sapiens, UniProt P42336, C420R)
PIK3CA H1047Y: Phosphatidylinositol 4,5-bisphosphate 3-kinase catalytic subunit alpha isoform (PIK3CA, Homo sapiens, UniProt P42336, H1047Y)
PIK3CA Q546K: Phosphatidylinositol 4,5-bisphosphate 3-kinase catalytic subunit alpha isoform (PIK3CA, Homo sapiens, UniProt P42336, Q546K)
PIK3CA I800L: Phosphatidylinositol 4,5-bisphosphate 3-kinase catalytic subunit alpha isoform (PIK3CA, Homo sapiens, UniProt P42336, I800L)
PIK3CA H1047L: Phosphatidylinositol 4,5-bisphosphate 3-kinase catalytic subunit alpha isoform (PIK3CA, Homo sapiens, UniProt P42336, H1047L)
PIK3CA E545A: Phosphatidylinositol 4,5-bisphosphate 3-kinase catalytic subunit alpha isoform (PIK3CA, Homo sapiens, UniProt P42336, E545A)
PIK3CA E542K: Phosphatidylinositol 4,5-bisphosphate 3-kinase catalytic subunit alpha isoform (PIK3CA, Homo sapiens, UniProt P42336, E542K)

Structure (SMILES)	target	test	setting	remaining binding
COc1ncc2cc3ccccc3nc2c1C#N	PIK3CA	cell-free assay, competition with immobilised ligand	5 µM	100%
CC(C)(C)c1ccc(-c2nc(CBr)nn2-c2cccc(O)c2)cc1	PIK3CA	cell-free assay, competition with immobilised ligand	10 µM	80%
COc1cc(-c2cn(C3CCc4c(F)cccc4N(CC(F)(F)F)C3=O)nn2)ccc1-n1cnc(C)c1 (stereo not shown)	PIK3CA E545K	cell-free assay, competition with immobilised ligand	1 µM	70%
O=C(NCCCN1CCOCC1)c1ccc(Nc2ncc(Cl)c(-c3ccc(Cl)s3)n2)cc1	PIK3CA E545K	binding, competition with immobilised ligand	1 µM	71%
Cc1noc([C@H]2C[C@@H](c3ccc(C(F)(F)F)cc3)CN(C(=O)N3CCS(=O)(=O)C3)C2)n1	PIK3CA M1043I	cell-free assay, competition with immobilised ligand	1 µM	100%
CN(c1nccc(-c2cnn3ncccc23)n1)C1CC1	PIK3CA E545K	binding	1 µM	100%
COc1cnc(Nc2cccc(S(N)(=O)=O)c2)nc1N1CCN(c2ccccc2)CC1	PIK3CA C420R	binding, competition with immobilised ligand	1 µM	95%
O=C(NS(=O)(=O)c1ccc(NCC2CCOCC2)c([N+](=O)[O-])c1)c1ccc(N2CCN(Cc3ccc(C(F)(F)F)cc3-c3ccc(Cl)cc3)CC2)cc1Oc1cnc2[nH]ccc2c1	PIK3CA H1047Y	cell-free assay, competition with immobilised ligand	1 µM	67%
O=C(c1ccc(Nc2ncc(Cl)c(-c3ccc(Cl)s3)n2)cc1)N1CCC(N2CCCC2)CC1	PIK3CA Q546K	binding, competition with immobilised ligand	1 µM	100%
CN(C)c1ncc(F)c(-c2cnn3ncccc23)n1	PIK3CA H1047Y	binding	1 µM	100%
O=C(NCCCN1CCOCC1)c1ccc(Nc2nccc(-c3cc4ccccc4s3)n2)cc1	PIK3CA Q546K	binding, competition with immobilised ligand	1 µM	81%
C[C@@H]1CCN(c2nccc(-c3cnn4ncccc34)n2)C1	PIK3CA M1043I	binding	1 µM	98%
CN1CC[C@H](c2c(O)cc(O)c3c(=O)cc(-c4ccccc4Cl)oc23)[C@H](O)C1	PIK3CA	cell-free assay, competition with immobilised ligand	10 µM	97%
CN(CCCC(F)(F)F)c1nccc(-c2cnn3ncccc23)n1	PIK3CA I800L	binding	1 µM	100%
C[C@@H]1CN(c2cc(-c3n[nH]c4ccc(OC5(C)CC5)cc34)ncn2)C[C@H](C)O1	PIK3CA H1047L	cell-free assay, competition with immobilised ligand	0.1 µM	87%
CCN1CCN(Cc2ccc(C(=O)Nc3ccc(C)c(Oc4ccc5c(c4)CC(=O)N5)c3)cc2C(F)(F)F)CC1	PIK3CA H1047Y	binding, competition with immobilised ligand	1 µM	100%
O=C(Nc1c[nH]nc1C(=O)NC1CCNCC1)c1cc(F)cc(F)c1	PIK3CA H1047Y	binding, competition with immobilised ligand	1 µM	100%
CN1CCN(c2ccc(Nc3nccc(-c4ccccc4)n3)cc2C(F)(F)F)CC1	PIK3CA H1047Y	binding	10 µM	90%
C=CC(=O)N1CCC(C(=O)NCC(=O)N2CCN(c3nc(-c4cnc(N)nc4C(F)F)nc(N4CCOCC4)n3)CC2)CC1	PIK3CA Q546K	binding, competition with immobilised ligand	1 µM	0%

Structure (SMILES)	target	test	setting	remaining binding
O=C(c1ccc(Nc2ncc(Cl)c(-c3cc4ccccc4s3)n2)cc1)N1CCC(N2CCCC2)CC1	PIK3CA H1047L	binding, competition with immobilised ligand	1 µM	80%
CC1CCCN1c1nccc(-c2cnn3ncccc23)n1 (stereo not shown)	PIK3CA E545K	binding	1 µM	100%
CS(=O)(=O)CCNCc1ccc(-c2ccc3ncnc(Nc4ccc(OCc5cccc(F)c5)c(Cl)c4)c3c2)o1	PIK3CA	cell-free assay, competition with immobilised ligand	0.1 µM	98%
O=C(c1ccc(Nc2nccc(-c3cc4ccccc4s3)n2)cc1)N1CCC(N2CCCC2)CC1	PIK3CA E545A	binding, competition with immobilised ligand	1 µM	100%
COc1cnc(Nc2cccc(S(N)(=O)=O)c2)nc1N1CCN(c2ccccc2)C(=O)C1	PIK3CA E545K	binding, competition with immobilised ligand	1 µM	65%
CSc1cccnc1N1CCN(Cc2nc3ccccc3[nH]2)CC1	PIK3CA H1047L	cell-free assay, competition with immobilised ligand	1 µM	87%
O=C(NCC1CCOCC1)c1n[nH]cc1NC(=O)c1c(F)cccc1F	PIK3CA Q546K	binding, competition with immobilised ligand	1 µM	77%
CN1CCN(c2ccc(Nc3nccc(-c4cccc([N+](=O)[O-])c4)n3)cc2C(F)(F)F)CC1	PIK3CA I800L	binding	10 µM	18%
c1cncc(-c2cccc(Nc3nccc(NC4CCCCC4)n3)c2)c1	PIK3CA E542K	binding, competition with immobilised ligand	10 µM	88%
COCCOc1nc(-c2ccc(Cl)nc2)nc2c1CN(C(=O)c1ncn3ccccc13)CC2	PIK3CA E545A	cell-free assay, competition with immobilised ligand	0.1 µM	100%
C[C@@H](c1ccc(-n2cnc3c(N)ncnc32)cc1)N1CCc2nn(C)c(Cc3ccccc3)c2C1=O	PIK3CA H1047Y	binding, competition with immobilised ligand	0.1 µM	78%
Cc1nc(Cc2cccc(C(F)(F)F)c2)sc1-c1ccc(C(N)=O)nc1	PIK3CA C420R	cell-free assay, competition with immobilised ligand	1 µM	89%
COc1ccnn2ncc(-c3ccnc(N(C)C)n3)c12	PIK3CA I800L	binding	1 µM	94%
Cc1c(C(=O)O)cc(-c2ccc(C3CCNCC3)cc2)c2ccc(-c3ccc(C(F)(F)F)cc3)cc12	PIK3CA H1047Y	cell-free assay, competition with immobilised ligand	1 µM	100%
CN(C)c1nccc(-c2cnc3ncccn23)n1	PIK3CA H1047Y	binding	1 µM	50%
CNC(=O)[C@@H]1CC[C@@H](n2c(-c3ccc4cnccc4c3)nc3ccc(C(=O)NCc4cccc(C(N)=O)c4)cc32)C1	PIK3CA E542K	binding, competition with immobilised ligand	1 µM	100%
N[C@@H]1CCN(c2nccc(-c3cnn4ncccc34)n2)C1	PIK3CA H1047Y	binding	1 µM	91%
Nc1ncc2c(n1)-c1c([nH]c3ccc(C#CC4CC4)cc13)CCCC2	PIK3CA H1047L	binding, competition with immobilised ligand	1 µM	80%
